Assay [1] relates to HEL. The assay can be described thus: Tested for inhibitory activity against Varicella zoster virus(VZV) by plaque reduction assay using HEL cells. Type of assay: functional, cell-based. To be noted: Homo sapiens. (In a plaque reduction assay, fewer plaques than in the control indicate reduced infectivity or spread.)
For assay [2], the system named is Vero. The assay can be described thus: Tested for cytotoxicity in vero cells, activity is expressed as CC50. Type of assay: functional. To be noted: Chlorocebus sabaeus.
Assay [3] is described as follows: Tested for inhibitory activity against Herpes simplex virus type-1(HSV-1), activity is expressed as IC50. Type of assay: functional.
In assay [4] the test system is MRC5. The assay can be described thus: Tested for Antiherpetic activity against HSV-1 from Tomioka strain in MRC-5 cell lines. Type of assay: functional, cell-based. Conditions: Homo sapiens. The procedure, abridged:
(§1)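 Plaque reduction assay in MRC-5 cells, with HSV-1 Tomioka or HSV-2 strain 186 as the challenge virus. […] MRC-5 cells came from a commercial source.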

The subject of assay [5] is MRC5. Briefly: Tested for Antiherpetic activity against HSV-2 from 186 strain in MRC-5 cell lines. Type of assay: functional, cell-based. To be noted: Homo sapiens. The procedure, abridged:
as §1

In assay [6] the test system is HEL. Briefly: Tested for Antiherpetic activity against VZV from Kawaguchi strain in HEL cell lines. The format is functional, cell-based. Conditions: Homo sapiens.
Assay [7] deals with MRC5. The assay can be described thus: Tested for Antiherpetic activity against VZV from clinical isolates of MRC-5 cell lines.(average of six isolates). The format is functional, cell-based. To be noted: Homo sapiens.
In assay [8] the test system is HEL. Briefly: Tested for Antiherpetic activity against VZV from clinical isolates of HEL cell lines.(average of 11 isolates). The format is functional, cell-based. Conditions: Homo sapiens.

Converted amounts (≈) assume the structure as drawn.

The IC50 is the midpoint of a concentration-inhibition curve. The low end stands for greater potency, the high end for weaker potency. Broadly, the CC50 is the concentration that lowers cell viability or growth by half. As to `O=c1[nH]c(=O)n(CC2(CO)CC2CO)cc1/C=C/Cl` (configuration not stated), the IC50 in assay [1] was determined as 0.07 µg/mL (≈ 0.244 µM); in assay [3], 4.3 µg/mL (≈ 15 µM). This compound displayed a CC50 in assay [2] of over 500 µg/mL.
Consider `Nc1nc2c(ncn2COCCO)c(=O)[nH]1` [ACYCLOVIR], for which the IC50 was 0.29 µg/mL (≈ 1.29 µM) in assay [4], 0.25 µg/mL (≈ 1.11 µM) in assay [5] and 0.81 µg/mL (≈ 3.6 µM) in assay [3]. The compound further displayed a half-maximal cytotoxic concentration (CC50) in assay [2] of 820 µg/mL (≈ 3640 µM).
For the compound `O=c1[nH]c(=O)n(CC2(CO)CC2CO)cc1Cl` (configuration not stated), the results for the 50% inhibitory concentration (IC50) in assay [1] and in assay [3] were over 100 µg/mL and 295 µg/mL (≈ 1130 µM), respectively. The compound further gave a CC50 in assay [2] of over 500 µg/mL.
Regarding `Nc1nc(O)c2ncn(C[C@]3(CO)C[C@H]3CO)c2n1`, the IC50 was 0.67 µg/mL (≈ 2.53 µM) in assay [6]; 0.67 µg/mL (≈ 2.53 µM) in assay [1]; 0.0093 µg/mL (≈ 0.0351 µM) in assay [4]; 0.12 µg/mL (≈ 0.452 µM) in assay [5]; 0.21 µg/mL (≈ 0.792 µM) in assay [7]; 0.02 µg/mL (≈ 0.0754 µM) in assay [3]. Besides, the CC50 in assay [2] is 240 µg/mL (≈ 905 µM).
Consider `O=c1ccn(CC2(CO)CC2CO)c(=O)[nH]1` (configuration not stated), for which the values for the IC50 in assay [1] and in assay [3] were over 100 µg/mL and over 500 µg/mL, respectively. Besides, the CC50 in assay [2] was over 500 µg/mL.
In the case of `Nc1nc(O)c2ncn(CCC(CO)CO)c2n1` [PENCICLOVIR], the IC50 in assay [6] turned out to be 5.6 µg/mL (≈ 22.1 µM); in assay [8] it was 10 µg/mL (≈ 39.5 µM); in assay [4], 0.54 µg/mL (≈ 2.13 µM); in assay [5] it was 1.2 µg/mL (≈ 4.74 µM).
On to `O=c1[nH]c(=O)n(CC2(CO)CC2CO)cc1I` (configuration not stated), for which the IC50 turned out to be 9.3 µg/mL (≈ 26.4 µM) in assay [1] and 90 µg/mL (≈ 256 µM) in assay [3]. Also, the CC50 in assay [2] is over 500 µg/mL.
For `Cc1cn(CC2(CO)CC2CO)c(=O)[nH]c1=O` (configuration not stated), in that order: over 100 µg/mL, over 500 µg/mL and over 500 µg/mL.
With `O=c1[nH]c(=O)n(CC2(CO)CC2CO)cc1Br` (configuration not stated), the IC50 was 97 µg/mL (≈ 318 µM) in assay [1] and 215 µg/mL (≈ 705 µM) in assay [3]. Besides, the CC50 in assay [2] is over 500 µg/mL.
For `O=c1[nH]c(=O)n(CC2(CO)CC2CO)cc1/C=C/I` (configuration not stated) the same measures were 0.054 µg/mL (≈ 0.143 µM), 24.6 µg/mL (≈ 65.1 µM) and 330 µg/mL (≈ 873 µM).
For `C#Cc1cn(CC2(CO)CC2CO)c(=O)[nH]c1=O` (configuration not stated), in that order: over 100 µg/mL, 310 µg/mL (≈ 1240 µM) and over 500 µg/mL.
For the compound `O=c1[nH]c(=O)n(CC2(CO)CC2CO)cc1/C=C/Br` (configuration not stated), the half-maximal inhibitory concentration (IC50) in assay [6] is 0.027 µg/mL (≈ 0.0815 µM); in assay [8], 0.097 µg/mL (≈ 0.293 µM); in assay [1] it was 0.027 µg/mL (≈ 0.0815 µM); in assay [4], 0.77 µg/mL (≈ 2.33 µM); in assay [5] it was over 100 µg/mL; in assay [7], 0.035 µg/mL (≈ 0.106 µM). In assay [3], this compound displayed an IC50 of 14.5 µg/mL (≈ 43.8 µM). The same compound had a CC50 in assay [2] of over 500 µg/mL.
With `O=c1[nH]c(=O)n(CC2(CO)CC2CO)cc1F` (configuration not stated), the IC50 in assay [1] is over 100 µg/mL; in assay [3], over 500 µg/mL. Moreover, the CC50 in assay [2] was over 500 µg/mL.
As for `O=c1[nH]c(=O)n([C@@H]2O[C@H](CO)[C@@H](O)[C@H]2O)cc1/C=C/Br`, the values for the IC50 in assay [4] and in assay [7] were 0.14 µg/mL (≈ 0.401 µM) and 0.00031 µg/mL (≈ 0.000888 µM), respectively.
